Screening results as filed in PubChem BioAssay.
V1aR counter: counter-screen for oxytocin receptor agonists: human V1a receptor agonists; activation, % at 3 µM; hit rate 0.25% among 320,000; P37288; CHO-V1R cells, Fluo-8 calcium fluorescence, agonist mode; 0% DMSO, 100% 3 nM vasopressin;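 active means activation above the mean activation of all tested compounds plus 3 SD, per screening run, cut at about 20% in these data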;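 further: signal is peak over basal fluorescence ratio across a 100 second FLIPR read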
Target sequence (P37288 whole entry, looked up): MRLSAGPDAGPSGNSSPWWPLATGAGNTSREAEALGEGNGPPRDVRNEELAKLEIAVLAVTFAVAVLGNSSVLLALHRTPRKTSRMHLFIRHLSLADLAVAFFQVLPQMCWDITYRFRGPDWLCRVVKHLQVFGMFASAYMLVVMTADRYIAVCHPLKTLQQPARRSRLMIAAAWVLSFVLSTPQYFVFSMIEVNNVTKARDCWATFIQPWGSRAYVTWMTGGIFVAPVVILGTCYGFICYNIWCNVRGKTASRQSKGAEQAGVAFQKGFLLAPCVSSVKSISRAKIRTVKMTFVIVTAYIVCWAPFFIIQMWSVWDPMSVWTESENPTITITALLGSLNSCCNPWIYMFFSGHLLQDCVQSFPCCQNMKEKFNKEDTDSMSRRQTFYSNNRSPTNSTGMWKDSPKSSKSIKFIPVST
OXTR potentiate: potentiators of human oxytocin receptor; AID 2445; activation, % at 3 µM; hit rate 0.061% among 320,000; CHO-OTR cells, Fluo-8 calcium fluorescence, potentiator mode; 0% = oxytocin EC15, 100% = EC100;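 active means activation above that plate's cutoff, the mean activation of tested compounds plus 3 SD, cut at about 6.6% in these data, passing the limit was not always enough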
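Assay system: CHO cell line stably expressing human OTR. Reagent: EC15 oxytocin agonist. Dosing: single dose, 3.0 µM nominal final compound concentration. Timing: compound 6 min at room temperature before oxytocin, 100 s read. Signal: kinetic Fluo-8 calcium fluorescence. Controls: oxytocin EC15 low and EC100 high.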
TRPML3 ag: activates the human TRPML3 channel. Q8TDD5. HEK293 TRPML3-YFP, Fluo-8 calcium fluorescence; 100% = the carbachol control signal. activation, % at 3 µM. hit rate 0.29% among 220,000;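 active means activation above its plate's cutoff, the mean activation of the plate's test wells plus 3 SD, cut at about 12% in these data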
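Material: HEK293 cells stably carrying human TRPML3-YFP; compound dosing: single dose, 3 µM final nominal compound, 0.3% DMSO final; incubation: 1-h 37 °C dye load, 5-s basal, 120-s post-compound reads; technique: Fluo-8 intracellular calcium fluorescence, excitation 470-495 nm, emission 515-575 nm; read-out basis: percent activation from peak-to-basal fluorescence ratio, scaled between DMSO and carbachol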
TRPN1 ag: activates the zebrafish TRPN1 channel | HEK293 zebrafish TRPN1-YFP, Fluo-8 calcium fluorescence; 100% = response to 87 µM carbachol | activation, % at 3 µM | hit rate 0.18% among 220,000;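 active means activation above its plate's cutoff, the mean activation of test wells on that plate plus 3 SD, cut at about 19% in these data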
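Control set: carbachol 87 µM as high control, DMSO as low control; system: HEK293 stable line with zebrafish TRPN1-YFP; read-out: % activation versus carbachol response; detection: intracellular calcium fluorescence with Fluo-8; doses: single test compound dose, 3 µM nominal, 0.3% DMSO; schedule: dye 1 h 37 °C plus 30 min RT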
OXTR ag: activates the human oxytocin receptor; activation, % at 3 µM; CHO-OTR cells, Fluo-8 calcium fluorescence; normalized: DMSO 0%, oxytocin 100%; hit rate 0.32% among 320,000;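 active means activation above the mean of all tested compounds plus 3 SD, cutoff set per screening run, cut at about 20% in these data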;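 further: peak over basal fluorescence ratio from a 100 s FLIPR kinetic read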
Numbers stand for hits; - = inactive; . = no result shown. A selection: hits, their analogues and other compounds. The true share with any hit is near 0.55%.

SMILES	V1aR counter	OXTR potentiate	TRPML3 ag	TRPN1 ag	OXTR ag
COC(=O)c1sc(S(=O)(=O)N2CCCCC2C)c(C(=O)OC)c1C (stereo not given)	-	-	.	.	-
CN(C)CCCNS(=O)(=O)c1ccc(N2CCC(c3ccc(Cl)cc3)=N2)cc1	-	-	-	-	19.7
COc1ccc(C(=O)NNC(=S)NC(=O)C(C)(C)C)cc1	81	-	17	41	78
COc1ccc(C(OCC(O)CNCCc2ccc(S(N)(=O)=O)cc2)c2ccc(OC)cc2)cc1 (stereo not given)	-	-	.	.	-
CN1/C(=C\C=C2/SC(=S)N(CC(=O)O)C2=O)C(C)(C)c2ccccc21	148	-	12	41	111
Cc1oc(-c2ccccc2Cl)nc1CN(C)C(C)c1ccon1 (stereo not given)	-	-	-	-	-
COc1ccc(/C=C2\SC(=S)N(CCC(=O)N3CCCCC3)C2=O)cc1	-	-	.	.	-
O=C1NC(=S)S/C1=C\C=C\c1ccc([N+](=O)[O-])o1	.	.	-	21	.
O=C1c2ccccc2-c2onc3ccc(NCCCn4ccnc4)c1c23	44.8	-	-	-	82.0
O=C1c2ccccc2C(=O)N1Cc1ccc2c(c1)OCO2	-	-	-	-	-
Cc1cc(N2CCCC2)ccc1/C=C1\NC(=S)N(C)C1=O	49.1	-	-	-	54.0
COc1ccccc1-n1c(=O)oc2ccc(Cl)cc2c1=O	-	-	11.5	24.1	-
COc1cccc(-c2ccc(NC(=O)C3CCCN(Cc4cnc(C)s4)C3)cc2)c1 (stereo not given)	-	-	.	.	-
O=c1c(O)c(-c2cccs2)oc2ccc(Cl)cc12	92	-	52	49	63
COc1cc(C(=O)NC(=S)NNC(=O)c2cnccn2)cc(OC)c1OC	-	-	-	-	-
O=C1/C(=C/c2ccc(N3CCCC3)cc2)NC(=S)N1C1CC1	83.9	-	-	-	114.7
CC(=O)N1CCOc2ccc(S(=O)(=O)NC(C)c3ccccc3)cc21 (stereo not given)	-	-	.	.	-
COc1cc(-c2nnc(COC(=O)c3ccc(C)o3)o2)cc(OC)c1OC	-	-	.	.	-
CC(=O)Nc1ccc(Sc2ncccc2C(=O)Nc2cc(Cl)cc(Cl)c2)cn1	-	-	-	-	-
Cc1[nH]c2ccccc2c1C(=O)CSc1ccc(Cl)cc1	-	-	-	-	-
COc1ccc(C2CC(C)=C(C#N)S(=O)(=O)C2C#N)cc1 (stereo not given)	-	-	-	-	-
CCOC(=O)C(NC(=O)c1ccccc1)=C(C)C	-	-	-	-	-
O=C(C[C@H]1C/C=C\CCC(=O)O[C@@H](c2ccccc2)CNC1=O)NCCO	-	-	.	.	-
Cc1cnc(NC(=O)CSc2ncc(-c3ccccc3)n2Cc2ccco2)s1	29.5	-	-	-	25.9
CCOc1cc(S(=O)(=O)n2cnc(C)c2)ccc1Cl	-	-	-	-	-
SMILES	V1aR counter	OXTR potentiate	TRPML3 ag	TRPN1 ag	OXTR ag
CC(=O)Nc1ccc(N2C(=O)c3cccc4c(O)ccc(c34)C2=O)cc1	173.7	-	.	.	172.4
COc1ccc(C(=O)NNC(=S)NC(=O)c2cc(-c3ccccc3)nc3ccccc23)cc1	28	-	-	22	35
O=C1N/C(=C/c2ccc(N3CCCC3)cc2)C(=O)N1c1ccccc1	-	-	-	-	-
C=CCn1c(SCC)nc(O)cc1=O	60	-	-	-	29
O=C1c2cccc3c(O)ccc(c23)C(=O)N1c1ccc(Cl)cc1	183.7	-	.	.	186.2
CCCCN1C(=O)/C(=C/C=C2/CC(C)(C)CN2C)SC1=S	66	-	14	26	52
Cn1cc([N+](=O)[O-])c(C(=O)Nc2nc(-c3ccc(Cl)cc3)cs2)n1	36	-	-	-	32
NC(=O)c1ccccc1NC(=O)c1ccccc1Cl	-	-	-	-	-
CN1C(=O)c2ccc(N3CCCC3)cc2C1=O	-	-	-	-	-
Cc1ccc(/C=N/NC(=O)c2nnn(-c3nonc3N)c2-c2cccs2)cc1	42	-	.	.	56
O=S(=O)(c1ccc(N2CCC(c3ccc(Cl)cc3)=N2)cc1)N(CCO)CCO	-	-	-	-	-
O=C(Nc1nnc(C(F)(F)F)s1)c1ccc(Br)s1	-	-	19	29	-
CCN(CC)c1ccc(/C=C(/C#N)c2nc3ccccc3[nH]2)c(OC(C)C)c1	44	-	15	24	51
O=C(c1cc(N2C(=O)C3C4CCC(C4)C3C2=O)ccc1Cl)N1CCN(c2ccccc2F)CC1 (stereo not given)	-	-	-	-	-
CC(C)(C)C(=O)NC(=S)NNC(=O)c1sc2ccccc2c1Cl	112	-	23	49	99
COc1ccc(CNC(=O)CN2C(=O)CCSc3ccc(S(=O)(=O)N4CCCC4)cc32)cc1	-	-	.	.	-
COc1cc(NC(=O)Nn2cnnc2)cc(OC)c1OC	-	-	.	.	-
Cc1ccc(/C=N/n2c(-c3cccs3)n[nH]c2=S)cc1	-	-	-	-	-
COc1ccc2noc3c2c1C(=O)c1ccccc1-3	221.2	-	.	.	168.8
CCCCc1noc(-c2c(-c3ccccc3Cl)noc2C)n1	-	-	-	-	-
COc1cccc(-c2c(C(=O)N/N=C/c3cccs3)nnn2-c2nonc2N)c1	28	-	.	.	21
NC(CCCCc1ccccc1)c1cccc2ccccc12 (stereo not given)	-	-	.	.	21
COc1cc(/C=C2/SC(=Nc3ccc(O)cc3)NC2=O)ccc1O	-	-	-	-	-
CCCOc1ccc(C(=O)NNC(=S)NC(=O)c2cc(-c3ccc(Cl)cc3)nc3ccccc23)cc1	-	-	-	-	-
CN1CCS/C1=C\C=C1/SC(=S)N(CC(=O)O)C1=O	.	.	-	31	.
SMILES	V1aR counter	OXTR potentiate	TRPML3 ag	TRPN1 ag	OXTR ag
CCN(CC)c1ccc2c(c1)OC(N)=C(C#N)C2c1cccnc1 (stereo not given)	32.8	-	-	-	52.0
CC(NC(=O)Nc1nnc(C(F)(F)F)s1)(C(F)(F)F)C(F)(F)F	-	-	21	26	-
CCCCN1C(=O)/C(=C/C=C2\Oc3ccccc3N2CC)SC1=S	.	.	-	-	.
COc1ccccc1NC(=O)CCCN1C(=O)C(c2ccccc2)Oc2cccnc21 (stereo not given)	-	-	.	.	-
Cc1ccc(NC(=O)CSCC(=O)Nc2ccccc2N2CCCC2)cc1	-	-	.	.	-
CCCn1c(SCC(=O)NCCc2ccccc2)nnc1C(C)C	-	-	-	-	-
CC(CCc1ccccc1)NCc1cccc2ccccc12 (stereo not given)	-	-	.	.	-
CC(=O)Nc1ccc(Sc2ncccc2C(=O)Nc2ccc(OC(F)(F)F)cc2)cn1	67	-	31	48	71
